Several values for one entry are separate records, joined by “and”; a condition that tells them apart may be missing. Equal values may be shown once.
How the values were obtained:
L1210 [1] = test: Compound was tested for antitumor activity against L1210/ara-C leukemia in mouse at dose 1.5 mg/kg administered intraperitoneally; type: functional; details: L1210, ip, route intraperitoneal
Summary of the method: (§1)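 Mice bearing L1210, L1210/ara-C, P388 or P388/ara-C leukaemia. Tumour implanted at the site each line names: ip, sc or ic. Drug given ip in physiologic saline on a QD1-9 schedule, at several dose levels per experiment. Life-span runs ended on day 30. Read-out is median % increase in life span versus tumoured untreated controls, with long-term survivors included.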

P388 [2] = test: Number of 30-day survivors out of 6 mice at dose 1.5 mg/kg administered intraperitoneally; type: functional, Mus musculus; details: route intraperitoneal
Cytomegalovirus [3] = test: Log value for antiviral activity against Cytomegalovirus (AD169) from MRC5 diploid human embryonic lung cells at 32 ug/mL; type: functional
Summary of the method: (§2)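 CMV AD169 yield reduction in MRC5 cells. Subconfluent monolayers infected at MOI 0.2 PFU/cell for 1.5 h at 37 °C, rinsed, then fed drug in MEM + 2% FBS, in duplicate. Drug refed on day 3, cultures harvested on day 6 by freeze-thaw and pooled. Yield titrated by plaque assay under 0.25% agarose overlay for 5–6 days, then formalin-fixed and methylene blue-stained for plaque counts.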

P388 [4] = test: Compound was tested for antitumor activity against P388/ara-C leukemia in mouse at dose 1.5 mg/kg administered intraperitoneally in experiment 2; type: functional; details: P388, ip, route intraperitoneal; summary of the method: as §1
M5076 = test: Log cell kill at the end of treatment at dose 0.5 mg/kg administered intraperitoneally; type: functional, Mus musculus; details: route intraperitoneal
Mus musculus [5] = test: Compound was tested for antitumor activity against human LOX melanoma tumor xenografts in athymic mice at dose 1 mg/kg administered intraperitoneally in experiment 1; type: functional; details: ip, route intraperitoneal
Summary of the method: (§3)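 Athymic mice carrying human LOX melanoma. Drug given ip in saline on a QD1-9 schedule, at several dose levels. Life-span experiment ended on day 30. Read-out is % increase in life span versus untreated tumoured controls, with long-term survivors included.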

Mus musculus [6] = test: Compound was tested for antitumor activity against human LOX melanoma tumor xenografts in athymic mice at dose 1.5 mg/kg administered intraperitoneally in experiment 2; type: functional; details: ip, route intraperitoneal; summary of the method: as §3
P388 [7] = test: Compound was tested for antitumor activity against P388/ara-C leukemia in mouse at dose 1.5 mg/kg administered intraperitoneally in experiment 1; type: functional; details: P388, ip, route intraperitoneal; summary of the method: as §1
Human alphaherpesvirus 3 [8] = test: Compound was tested for antiviral activity against Varicella-Zoster from human diploid foreskin cells in mono layer culture at 0.1 ug/ml; type: functional
Summary of the method: (§4)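 VZV isolate DM625 on Huf cells (human diploid foreskin monolayers). Inoculum was left on after 1 h adsorption at 37 °C. Drug overlay in MEM + 2% FBS without agarose, refed with fresh drug at 72 h, in 2% CO2. Cells fixed in 10% formalin and stained with methylene blue; plaques counted day 6. % plaque reduction versus untreated virus controls, triplicates.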

L1210 [9] = test: Compound was tested for antitumor activity against L1210/ara-C leukemia in mouse at dose 1 mg/kg administered intraperitoneally; type: functional; details: L1210, ip, route intraperitoneal; summary of the method: as §1
L1210 [10] = test: Compound was tested for antitumor activity against L1210 leukemia in mouse at dose 1 mg/kg administered intracerebrally in experiment 2; type: functional; details: L1210, central; summary of the method: as §1
L1210 [11] = test: Compound was tested for antitumor activity against L1210/ara-C leukemia in mouse at dose 2.25 mg/kg administered intraperitoneally; type: functional; details: L1210, ip, route intraperitoneal; summary of the method: as §1
Cytomegalovirus [12] = test: Log value for antiviral activity against Cytomegalovirus (AD169) from MRC5 diploid human embryonic lung cells at 1 ug/mL; type: functional; summary of the method: as §2
L1210 [13] = test: Number of 60-day survivors out of 9 tested at dose 1.5 mg/kg administered intraperitoneally; type: functional, Mus musculus; details: route intraperitoneal
[14] = Ratio of minimum drug concentration to ID50 of the compound(Asibi strain); type: ADME; details: read-out: Therapeutic index
L1210 [15] = test: Median percent increase in life span of tumored, treated mice relative to tumored, untreated controls after intraperitoneal dose 4 mg/kg daily (every 4th day); type: functional; details: Mus musculus, L1210, ip
Human alphaherpesvirus 3 [16] = test: Compound was tested for antiviral activity against Varicella-Zoster from human diploid foreskin cells in mono layer culture at 3.2 ug/ml; type: functional; summary of the method: as §4
[17] = tested on: Japanese encephalitis virus; test: Tested for inhibition of virus-induced cytopathogenic effect and cytotoxicity of compound against Japanese encephalitis virus with […] strain in vero cell; type: functional
Cytomegalovirus [18] = test: Log value for antiviral activity against Cytomegalovirus (AD169) from MRC5 diploid human embryonic lung cells at 320 ug/mL; type: functional; summary of the method: as §2
Human alphaherpesvirus 3 [19] = test: Compound was tested for antiviral activity against Varicella-Zoster from human diploid foreskin cells in mono layer culture at 10 ug/ml; type: functional; summary of the method: as §4
Cytomegalovirus [20] = test: Log value for antiviral activity against Cytomegalovirus (AD169) from MRC5 diploid human embryonic lung cells at 0.32 ug/mL; type: functional; summary of the method: as §2
[21] = Ratio of minimum drug concentration to ID50 of the compound (Indiana strain); type: ADME
[22] = tested on: Vesicular stomatitis virus; test: Inhibitory dose of compound required to inhibit cytopathogenic effects of vesicular stomatitis RNA virus with indiana strain in L929 cells; type: functional
Cytomegalovirus [23] = test: Log value for antiviral activity against Cytomegalovirus (AD169) from MRC5 diploid human embryonic lung cells at 3.2 ug/mL; type: functional; summary of the method: as §2
Human alphaherpesvirus 3 [24] = test: Compound was tested for antiviral activity against Varicella-Zoster from human diploid foreskin cells in mono layer culture at 0.032 ug/ml; type: functional; summary of the method: as §4
Human alphaherpesvirus 3 [25] = test: Compound was tested for antiviral activity against Varicella-Zoster from human diploid foreskin cells in mono layer culture at 0.32 ug/ml; type: functional; summary of the method: as §4
L1210 [26] = test: Compound was tested for antitumor activity against L1210 leukemia in mouse at dose 1.5 mg/kg administered intracerebrally in experiment 1; type: functional; details: L1210, central; summary of the method: as §1
[27] = tested on: Vesicular stomatitis virus; test: Tested for inhibition of virus-induced cytopathogenic effect and cytotoxicity of compound against vesicular stomatitis RNA virus with indiana strain in L929 cell; type: functional
Human alphaherpesvirus 3 [28] = test: Compound was tested for antiviral activity against Varicella-Zoster from human diploid foreskin cells in mono layer culture at 32 ug/ml; type: functional; summary of the method: as §4
Vero = test: Cytotoxicity of compound was determined by reduction in number of viable vero monolayer cells after treatment with 0.032 ug/mL for 4 days; type: functional, Chlorocebus sabaeus
Summary of the method: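 Vero monolayers in duplicate cultures, exposed to each drug concentration in medium at 37 °C in a CO2 incubator for 4 days. Viable cells counted by trypan blue exclusion, and % reduction calculated against untreated control cultures.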

Mus musculus [29] = test: Compound was tested for antitumor activity against human LOX melanoma tumor xenografts in athymic mice at dose 2.25 mg/kg administered intraperitoneally; type: functional; details: ip, route intraperitoneal; summary of the method: as §3
Yellow fever virus = test: Tested for inhibition of virus-induced cytopathogenic effect and cytotoxicity of compound against yellow fever virus with asibi strain vero cell; type: functional
Mus musculus [30] = test: Compound was tested for antitumor activity against human A549 lung tumor xenografts in athymic mice at dose 2 mg/kg administered subrenal capsule in experiment 2; type: functional
Human alphaherpesvirus 3 [31] = test: Compound was tested for antiviral activity against Varicella-Zoster from human diploid foreskin cells in mono layer culture at 100 ug/ml; type: functional; summary of the method: as §4
Cytomegalovirus [32] = test: Log value for antiviral activity against Cytomegalovirus (AD169) from MRC5 diploid human embryonic lung cells at 100 ug/mL; type: functional; summary of the method: as §2
Human alphaherpesvirus 3 [33] = test: Compound was tested for antiviral activity against Varicella-Zoster from human diploid foreskin cells in mono layer culture at 1 ug/ml; type: functional; summary of the method: as §4
L1210 [34] = test: Compound was tested for antitumor activity against L1210 leukemia in mouse at dose 1.5 mg/kg administered subcutaneously in experiment 1; type: functional; details: L1210, sc, route subcutaneous; summary of the method: as §1

In the case of `Nc1ccn([C@@H]2C=C(CO)[C@@H](O)[C@H]2O)c(=O)n1`, the ILS at 1.5 mg/kg (L1210 [1]) is reported as over 650%, the No. of survivors (P388 [2]) is reported as 3 and the “Reduction in virus yield” value (Cytomegalovirus [3]) is reported as 2 pfu/ml. For the same compound, the ILS at 1.5 mg/kg (P388 [4]) was 133%, the LCK (M5076) was -2 and the ILS at 1 mg/kg (Mus musculus [5]) was 119%. The ILS at 1.5 mg/kg (Mus musculus [6]) was 80%, the ILS at 1.5 mg/kg (P388 [7]) was 165% and the Plaque reduction (Human alphaherpesvirus 3 [8]) was 21%. For the same compound, the ILS at 1 mg/kg (L1210 [9]) was over 650%, the ILS at 1 mg/kg (L1210 [10]) was 42% and the ILS at 2.25 mg/kg (L1210 [11]) was over 650%. The “Reduction in virus yield” value (Cytomegalovirus [12]) was 1.4 pfu/ml, the No. of survivors (L1210 [13]) was 5 count and the selectivity ratio [14] was 0.1. For the same compound, the ILS at 4 mg/kg (L1210 [15]) was 91%, the Plaque reduction (Human alphaherpesvirus 3 [16]) was 33% and the Virus rating [17] was 2.4. For the same compound, the “Reduction in virus yield” value (Cytomegalovirus [18]) was 5.3 pfu/ml, the Plaque reduction (Human alphaherpesvirus 3 [19]) was 33% and the “Reduction in virus yield” value (Cytomegalovirus [20]) was 1.3 pfu/ml. For the same compound, the Therapeutic index [21] was 0.4, the selectivity ratio ([21]; read-out: Therapeutic index) was 0.6 and the ID50 [22] was 0.57 µg/mL and 0.25 µg/mL. For the same compound, the “Reduction in virus yield” value (Cytomegalovirus [23]) was 1.5 pfu/ml, the Plaque reduction (Human alphaherpesvirus 3 [24]) was 3% and the Plaque reduction (Human alphaherpesvirus 3 [25]) was 33%. For the same compound, the ILS at 1.5 mg/kg (L1210 [26]) was 45%, the Virus rating [27] was 2.4 and 3 and the Plaque reduction (Human alphaherpesvirus 3 [28]) was 36%. The Reduction (Vero) was 3%, the ILS at 2.25 mg/kg (Mus musculus [29]) was 58% and the Virus rating (Yellow fever virus) was 0.9. The ILS at 2 mg/kg (Mus musculus [30]) was 92%, the Plaque reduction (Human alphaherpesvirus 3 [31]) was 41% and the “Reduction in virus yield” value (Cytomegalovirus [32]) was 2 pfu/ml. For the same compound, the Plaque reduction (Human alphaherpesvirus 3 [33]) was 36% and the ILS at 1.5 mg/kg (L1210 [34]) was 109%.
